In ChEMBL document CHEMBL1781968, “δ-Carbolines and their ring-opened analogs: synthesis and evaluation against fungal and bacterial opportunistic pathogens” (Eur J Med Chem, 2011):
Calls of active or inactive are those of the source. No cut-off for these calls is given here.

Experiments:
Staphylococcus aureus [1] = experiment: Antibacterial activity against Staphylococcus aureus ATCC 29213 by NCCLS method; format: functional, organism-based
How it was run: (§1)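 Broth microdilution (modified NCCLS). Samples in DMSO serially diluted in 0.9% saline, tested in duplicate, highest final concentration 20 μg/mL. Inoculum matched to 0.5 McFarland standard by absorbance at 630 nm, then diluted in cation-adjusted Mueller–Hinton broth. Growth, solvent and medium controls on each plate. Absorbance at 530 nm read before and after incubation. IC50 taken from percent growth versus concentration plot; MIC is lowest concentration with no detectable growth; MBC is lowest concentration killing the organism.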

Staphylococcus aureus [2] = experiment: Antibacterial activity against methicillin-resistant Staphylococcus aureus ATCC 33591 by NCCLS method; format: functional, organism-based; how it was run: as §1
Escherichia coli [3] = experiment: Antibacterial activity against Escherichia coli at 20 ug/ml by NCCLS method; format: functional, organism-based
How it was run: (§2)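 Modified NCCLS broth microdilution. DMSO-dissolved samples serially diluted in 0.9% saline, tested in duplicate, final concentrations starting at 20 μg/mL. Inoculum set to 0.5 McFarland (absorbance 630 nm) and diluted in cation-adjusted Mueller–Hinton broth. Growth, solvent and medium controls on each plate. Read at 530 nm before and after incubation. IC50 from percent growth versus concentration. MIC is lowest concentration with no detectable growth.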

[4] = tested on: Mycobacterium intracellulare; experiment: Antibacterial activity against Mycobacterium intracellular ATCC 23068 by alamar blue method; format: functional, organism-based
How it was run: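 Modified Alamar blue method (Franzblau). Samples in DMSO serially diluted in 0.9% saline, in duplicate, final concentrations starting at 20 μg/mL. Inoculum adjusted to 0.5 McFarland, then diluted in Middlebrook 7H9 with OADC enrichment plus 5% Alamar blue. Fluorescence read (ex 544/em 590 nm) before and after incubation. IC50 from percent growth versus concentration. MIC is no detectable growth.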

[5] = Cytotoxicity against african green monkey Vero cell after 48 hrs by neutral red uptake assay; format: cell-based; details: chlorocebus sabaeus, Vero cells; read-out: TC50
How it was run: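 VERO kidney fibroblasts seeded at 25,000 cells/well and incubated 24 h. Compounds added, highest concentration 10 μg/mL, then 48 h further incubation. Viable cells measured by neutral red assay. IC50 taken from growth-inhibition dose curves. Doxorubicin as positive control, DMSO as vehicle control.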

Aspergillus fumigatus [6] = experiment: Antifungal activity against Aspergillus fumigatus ATCC 204305 at 20 ug/ml by NCCLS method; format: functional, organism-based
How it was run: (§3)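 Modified NCCLS microdilution for fungi. Samples in DMSO serially diluted with 0.9% saline, in duplicate, final concentrations from 20 μg/mL down. Inocula matched to 0.5 McFarland (630 nm) and diluted in Sabouraud dextrose broth. Growth, solvent and medium controls included. OD 530 nm read before and after incubation. IC50 from percent growth curve. MIC is no detectable growth. MFC is lowest concentration killing the organism.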

Escherichia coli [7] = experiment: Antibacterial activity against Escherichia coli by NCCLS method; format: functional, organism-based; how it was run: as §2
Candida albicans = experiment: Antifungal activity against Candida albicans ATCC 90028 by NCCLS method; format: functional, organism-based; how it was run: as §3
Cryptococcus neoformans = experiment: Antifungal activity against Cryptococcus neoformans ATCC 90113 by NCCLS method; format: functional, organism-based; how it was run: as §3
Aspergillus fumigatus [8] = experiment: Antifungal activity against Aspergillus fumigatus ATCC 204305 by NCCLS method; format: functional, organism-based; how it was run: as §3

| SMILES | IC50 (Staphylococcus aureus [1]) [µg/mL] | MBC (Staphylococcus aureus [1]) [µg/mL] | MIC (Staphylococcus aureus [1]) [µg/mL] | IC50 (Staphylococcus aureus [2]) [µg/mL] | MBC (Staphylococcus aureus [2]) [µg/mL] | MIC (Staphylococcus aureus [2]) [µg/mL] | Activity (Escherichia coli [3]) | IC50 [4] [µg/mL] | MBC [4] [µg/mL] | MIC [4] [µg/mL] | CC50 at 48 h [5] [µg/mL] | IC50 (Escherichia coli [7]) [µg/mL] | MBC (Escherichia coli [7]) [µg/mL] | MIC (Escherichia coli [7]) [µg/mL] | IC50 (Candida albicans) [µg/mL] | MFC (Candida albicans) [µg/mL] | MIC (Candida albicans) [µg/mL] | IC50 (Cryptococcus neoformans) [µg/mL] | MFC (Cryptococcus neoformans) [µg/mL] | MIC (Cryptococcus neoformans) [µg/mL] | also measured |
| --- | --- | --- | --- | --- | --- | --- | --- | --- | --- | --- | --- | --- | --- | --- | --- | --- | --- | --- | --- | --- | --- |
| C[n+]1cccc(N(CCCCCC2CCCCC2)c2ccccc2C#N)c1.[I-] | 1.3 | 10 | 2.5 | 6.4 | 20 | 20 | inactive | 3.5 | 20 | 5 | – | – | – | – | – | – | – | – | – | – | – |
| COc1ccc(N(CCCCCC2CCCCC2)c2ccc[n+](C)c2)cc1.[I-] | 0.3 | 10 | 0.6 | 1.9 | 10 | 5 | – | 1 | 5 | 1.3 | > 10 | 5.4 | > 20 | > 20 | – | – | – | – | – | – | Activity (Aspergillus fumigatus [6]): inactive |
| C[n+]1cccc(N(CCCCCC2CCCCC2)c2ccc(C#N)cc2)c1.[I-] | 2.5 | 20 | 5 | 6.2 | 20 | 10 | inactive | 2.8 | 5 | 5 | > 10 | – | – | – | – | – | – | – | – | – | Activity (Aspergillus fumigatus [6]): inactive |
| C[n+]1cccc2c1c1cc(C#N)ccc1n2CCCCCC1CCCCC1.[I-] | 2.6 | 20 | 5 | 5.8 | 20 | 10 | inactive | 2.1 | 5 | 2.5 | > 10 | – | – | – | 19 | > 20 | 20 | 2.8 | 5 | 5 | Activity (Aspergillus fumigatus [6]): inactive |
| CSc1ccc2c(c1)c1c(ccc[n+]1C)n2CCCCCC1CCCCC1.[I-] | 0.4 | 5 | 0.6 | 1.1 | 10 | 2.5 | – | 0.7 | 2.5 | 1.3 | > 10 | 5.6 | > 20 | > 20 | 2.1 | 5 | 5 | 0.3 | 0.6 | 0.6 | IC50 (Aspergillus fumigatus [8]): 13 µg/mL; MFC (Aspergillus fumigatus [8]): 20 µg/mL; MIC (Aspergillus fumigatus [8]): 20 µg/mL |
| C[n+]1cccc2c1c1ccc(Cl)cc1n2CCCCCC1CCCCC1.[I-] | 0.4 | 5 | 0.6 | 1.2 | 2.5 | 2.5 | – | 0.7 | 5 | 1.3 | > 10 | 5.9 | > 20 | > 20 | 2.9 | 10 | 5 | 0.3 | 0.6 | 0.6 | IC50 (Aspergillus fumigatus [8]): 16 µg/mL; MFC (Aspergillus fumigatus [8]): > 20 µg/mL; MIC (Aspergillus fumigatus [8]): 20 µg/mL |
| COc1ccc2c(c1)c1c(ccc[n+]1C)n2CCCCCC1CCCCC1.[I-] | 0.7 | 20 | 1.3 | 3.3 | 20 | 5 | – | 1.6 | 2.5 | 2.5 | > 10 | 12 | > 20 | > 20 | 7.4 | > 20 | 20 | 0.7 | 1.3 | 1.3 | IC50 (Aspergillus fumigatus [8]): 16 µg/mL; MFC (Aspergillus fumigatus [8]): > 20 µg/mL; MIC (Aspergillus fumigatus [8]): > 20 µg/mL |
| COc1cccc(N(CCCCCC2CCCCC2)c2ccc[n+](C)c2)c1.[I-] | 0.8 | 20 | 1.3 | 4.8 | 20 | 10 | inactive | 3.3 | 10 | 5 | – | – | – | – | – | – | – | – | – | – | – |
| C[n+]1cccc2c1c1cccc(Cl)c1n2CCCCCC1CCCCC1.[I-] | 0.2 | 10 | 0.3 | 1.2 | 5 | 2.5 | – | 0.5 | 5 | 0.6 | > 10 | 5.7 | > 20 | > 20 | 2.5 | 5 | 5 | 0.3 | 0.6 | 0.6 | IC50 (Aspergillus fumigatus [8]): 16 µg/mL; MFC (Aspergillus fumigatus [8]): 20 µg/mL; MIC (Aspergillus fumigatus [8]): 20 µg/mL |
| C[n+]1cccc(N(CCCCCC2CCCCC2)c2cccc(C#N)c2)c1.[I-] | 0.8 | 20 | 1.3 | 3.9 | 10 | 10 | inactive | 2 | 10 | 2.5 | – | – | – | – | – | – | – | – | – | – | – |
| C[n+]1cccc2c1c1cc(C(F)(F)F)ccc1n2CCCCCC1CCCCC1.[I-] | 0.4 | 10 | 0.6 | 1.2 | 10 | 2.5 | – | 0.8 | 2.5 | 1.3 | > 10 | 7.6 | > 20 | > 20 | 5.8 | 20 | 10 | 0.4 | 1.3 | 0.6 | IC50 (Aspergillus fumigatus [8]): 18 µg/mL; MFC (Aspergillus fumigatus [8]): > 20 µg/mL; MIC (Aspergillus fumigatus [8]): > 20 µg/mL |
| C[n+]1cccc(N(CCCCCC2CCCCC2)c2ccc(F)cc2)c1.[I-] | 0.7 | 10 | 1.3 | 3 | 20 | 5 | – | 3.2 | 10 | 5 | > 10 | 18 | > 20 | > 20 | – | > 20 | – | – | – | – | Activity (Aspergillus fumigatus [6]): inactive |
